System: not listed separately
Experiment: Mean retention time in reversed phase HPLC (RP-18)
Format: ADME
Details: not given

| Compound | Retention time |
| --- | --- |
| C#CCn1c(=O)c(C)cn([C@H]2CC(O)[C@@H](CO)O2)c1=O (single isomer, unassigned) | 11.79 min |
| Cc1cn([C@H]2C[C@H](O)[C@@H](CO)O2)c(=O)[nH]c1=O [DOXRIBTIMINE] | 8.72 min |
| Cc1cn([C@H]2C[C@H](N=[N+]=[N-])[C@@H](CO)O2)c(=O)[nH]c1=O [ZIDOVUDINE] | 12.22 min |

System: L929
Experiment: Mean phosphorylation rate of 10 uM compound by recombinant human thymidine kinase 1 (cytosolic) expressing wild type L929 tumor cells
Format: functional, Mus musculus
Details: not given
Summary of the method: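 Purified recombinant human TK1 (50 ng) with 10 µM substrate, final DMSO 1%, 100 µM ATP spiked with 0.03 µM [γ-32P]-ATP, in 50 mM Tris-HCl pH 7.6, 5 mM MgCl2, 125 mM KCl, 10 mM DTT, 0.5 mg/mL BSA. Run at 37 °C for 20 min, then 95 °C for 2 min. Products separated by PEI-cellulose TLC and read by phosphorimager. Rate expressed relative to thymidine, using one enzyme batch.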

| Compound | Phosphorylation rate |
| --- | --- |
| C#CCn1c(=O)c(C)cn([C@H]2CC(O)[C@@H](CO)O2)c1=O (single isomer, unassigned) | 102% |
| Cc1cn([C@H]2C[C@H](O)[C@@H](CO)O2)c(=O)[nH]c1=O [DOXRIBTIMINE] | 100% |
| Cc1cn([C@H]2C[C@H](N=[N+]=[N-])[C@@H](CO)O2)c(=O)[nH]c1=O [ZIDOVUDINE] | 52% |

Same assay, conditions: Mus musculus

| Compound | Phosphorylation rate |
| --- | --- |
| 3-[2-(7-Amino-closo-m-carboran-1-yl)-ethan-1-yl]thymidine | 71.9% |
| 3-[2-(7-Amino-closo-m-carboran-1-yl)ethoxyethyl]thymidine | 48.4% |
| 3-[2-(7-Ammonium-nido-m-carboran-1-yl)ethan-1-yl]-thymidine | 89.4% |
| 3-[2-(7-Ammonium-nido-m-carboran-1-yl)ethoxyethyl]-thymidine | 75.1% |
| 3-[3-(7-Amino-closo-m-carboran-1-yl)propan-1-yl]thymidine | 58.2% |
| 3-[3-(7-Ammonium-nido-m-carboran-1-yl)propan-1-yl]-thymidine | 64.6% |
| 3-[4-(7-Amino-closo-m-carboran-1-yl)butan-1-yl]thymidine | 58% |
| 3-[4-(7-Ammonium-nido-m-carboran-1-yl)butan-1-yl]-thymidine | 63.8% |
| 3-[5-(7-Amino-closo-m-carboran-1-yl)hexan-1-yl]thymidine | 14.2% |
| 3-[5-(7-Amino-closo-m-carboran-1-yl)pentan-1-yl]thymidine | 45.1% |
| 3-[5-(7-Ammonium-nido-m-carboran-1-yl)pentan-1-yl]thymidine | 50.7% |
| 3-[6-(7-Ammonium-nido-m-carboran-1-yl)hexan-1-yl]-thymidine | 45.4% |
| 3-[(closo-o-Caboran-1-yl)methyl]thymidine | 9.6% |
| N5-20H | 41% |

Source: ChEMBL document CHEMBL1142668, “Synthesis and biological evaluation of neutral and zwitterionic 3-carboranyl thymidine analogues for boron neutron capture therapy” (J Med Chem, 2005)
